# Source: PubChem (several laboratories)
# Hck-Nef inh – inhibitors of Nef-activated human Hck kinase, primary screen, biochemical, Z-Lyte FRET, 384-well, Hck-YEEI. Tyrosine-protein kinase HCK (Homo sapiens), P08631. Recombinant Hck-YEEI plus Nef, Z-Lyte FRET kinase assay. inhibition, % at 20 µM. 220,000 tested, 0.68% active. AID 463187, 2010;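 active means Hck-Nef kinase inhibition above about 50%, limit read from the data; inactive means inhibition below that limit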;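 further: 0% = DMSO with Hck plus Nef and 100% = Hck alone without Nef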
# Tb hexokinase – Trypanosoma brucei hexokinase 1 inhibitors, primary screen, biochemical, G6PDH-coupled NADH absorbance, MLSCN library; hexokinase 1 [Trypanosoma brucei]; recombinant TbHK1, G6PDH-coupled NADH A340; inhibition, % at 10 µM; 220,000 tested, 0.11% active; AID 1430, 2008;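 active means inhibition of 50% or more in the single-dose primary screen; inactive means inhibition below 50%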
# p97 ATPase inh – inhibitors of human p97 ATPase, primary screen, biochemical. 220,000 tested, 0.42% active. inhibition, % at 8 µM. recombinant p97 ATPase, Kinase-Glo ATP luminescence, 3 h; in the data active means inhibition above about 15%;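 further: 0% = DMSO vehicle and 100% = wells lacking enzyme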
# Runt-CBFb FRET – inhibitors of RUNX1 Runt–CBFb binding, primary screen, biochemical, FRET, Cerulean-Runt, Venus-CBFb, uHTS; inhibition, % at 20 µM; Runt-related transcription factor 1 (Homo sapiens) + Core-binding factor subunit beta …; AID 1496, 2009; 220,000 tested, 0.46% active; Cerulean-Runt/Venus-CBFb FRET ratio 530/480, 1 h;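 active means inhibition over about 50% at 20 µM in the single-dose screen, limit read from the data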;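 further: 0% = DMSO wells and 100% = excess unlabeled CBFb competitor control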
# Target sequence (Q01196 whole entry, looked up): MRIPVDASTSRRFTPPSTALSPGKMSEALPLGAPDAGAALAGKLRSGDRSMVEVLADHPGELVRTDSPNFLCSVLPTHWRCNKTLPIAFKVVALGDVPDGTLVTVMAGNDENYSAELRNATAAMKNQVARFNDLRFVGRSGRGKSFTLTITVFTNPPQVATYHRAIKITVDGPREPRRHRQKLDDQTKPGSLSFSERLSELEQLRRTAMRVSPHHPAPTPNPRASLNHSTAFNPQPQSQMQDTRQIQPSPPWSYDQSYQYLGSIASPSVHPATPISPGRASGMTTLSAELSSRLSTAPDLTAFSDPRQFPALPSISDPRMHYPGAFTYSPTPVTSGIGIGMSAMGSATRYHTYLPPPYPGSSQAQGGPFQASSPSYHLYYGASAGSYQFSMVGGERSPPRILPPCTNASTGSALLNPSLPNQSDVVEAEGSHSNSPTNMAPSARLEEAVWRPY
# Target sequence (Q13951 whole entry, looked up): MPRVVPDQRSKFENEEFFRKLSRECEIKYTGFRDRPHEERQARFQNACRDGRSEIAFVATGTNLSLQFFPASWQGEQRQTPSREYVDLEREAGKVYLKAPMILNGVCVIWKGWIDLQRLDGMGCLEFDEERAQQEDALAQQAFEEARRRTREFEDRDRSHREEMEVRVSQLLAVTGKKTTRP
#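 Measured by: fluorescence energy transfer, 422 nm excitation, 530/480 nm emission; test system: Cerulean-tagged RUNX1 Runt domain (FRET donor) fusion protein; buffer or medium: Tris pH 7.5 buffer with BSA; compound: one dose, 20 µM compound, 1% DMSO; times: two 1 h room-temperature incubations shielded from light; benchmarks: unlabeled CBFb 5 µM, positive control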
# Runt-SMMHC FRET – inhibitors of RUNX1 Runt–CBFb-SMMHC binding, primary screen, biochemical, FRET, Cerulean-Runt, Venus-CBFb-SMMHC, uHTS; AID 1434, 2008; inhibition, % at 20 µM; Cerulean-Runt/Venus-CBFb-SMMHC FRET ratio 530/480, 1 h; Runt-related transcription factor 1 (Homo sapiens) + Core-binding factor subunit beta …; 220,000 tested, 0.74% active;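 active means mean inhibition across duplicate retests at 20 µM reaching about 50%, limit read from the data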;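 further: 0% = DMSO wells and 100% = wells with excess untagged CBFb-SMMHC; inhibitors lower the FRET ratio by blocking Runt binding to CBFb-SMMHC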
# RanGTP-Imp inh – inhibitors of RanGTP-importin-beta interaction, primary screen, biochemical, FRET, CFP-Ran, YFP-importin-beta, homogeneous; AID 2216, 2009; cell-free CFP-Ran/YFP-importin-beta FRET ratio; 300,000 tested, 1.1% active; inhibition, % (test concentration not listed);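 active means more than half of the replicate wells show a fall in the fluorescence ratio signal beyond about 16%, limit read from the data, passing the limit was not always enough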;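 further: 0% = DMSO wells and 100% = Ran loaded with GDP instead of GTP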
# Runt-CBFb TRFRET – inhibitors of RUNX1 Runt–CBFb binding, biochemical, TR-FRET | shares compounds with Runt-CBFb FRET | TR-FRET RUNX1 Runt domain-CBFb binding | inhibition, % at 20 µM | 480 tested, 20% active; in the data active means inhibition above about 40%
# YIC FRET counter – YIC intramolecular FRET probe signal interference, dose response, counter-screen for RanGTP-importin-beta inhibitor project, biochemical, fluorescence FRET. Purified YIC probe, intramolecular FRET ratio YFP/CFP. IC50, µM. 1,000 tested, 40% active. shares compounds with RanGTP-Imp inh. AID 435026, 2010;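 active means fitted half-maximal inhibitory concentration no more than tenfold above the top dose tested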
# The depositor's hits bear a star; ? = inconclusive; nt = no result shown. The list is not random: actives were taken first. Their share in the collection is about 2.1%.
SMILES,Hck-Nef inh,Tb hexokinase,p97 ATPase inh,Runt-CBFb FRET,Runt-SMMHC FRET,RanGTP-Imp inh,Runt-CBFb TRFRET,YIC FRET counter
Cc1ccc2nc(N3CCN(C(=O)c4cccs4)CC3)c(C#N)cc2c1,3.8,-0.8,1.1,56.4*,123.7*,18.5*,-29.6,16*
Cc1ccc(NC(=O)CN(c2cc(C)cc(C)c2)S(=O)(=O)c2c(C)noc2C)nc1,1.3,-3.2,-13.5,0.8,0.5,2.3,nt,nt
Nc1ncnc(Sc2ncccn2)c1[N+](=O)[O-],15.4,-18.9,2.0,62.3*,10.1,-0.1,1.2,nt
CCCc1cc(-n2ccnc2C)n2c(nc3ccccc32)c1C#N,nt,nt,nt,nt,nt,5.6,nt,nt
COCCCNC(=O)/C(C#N)=C/c1c(N2CCN(c3cccc(Cl)c3)CC2)nc2c(C)cccn2c1=O,nt,nt,nt,nt,nt,6.0,nt,nt
COCCCn1c(C(=O)NCCN2CCOCC2)cc2c(=O)n3ccccc3nc21,nt,nt,nt,nt,nt,5.8,nt,nt
Cc1cccc(NC(=O)CSc2nnc(Cn3cnc4ccccc43)o2)c1,6.2,-1.9,-1.4,-2.5,3.0,9.3,nt,nt
CC1(C)Cc2nc3oc4c(SCC(N)=O)ncnc4c3cc2CO1,6.1,-7.8,-3.1,2.3,-0.2,0.0,nt,nt
Cc1cccn2c(=O)c3cc(S(=O)(=O)c4ccccc4)c(=N)n(Cc4ccc(F)cc4)c3nc12,nt,nt,nt,nt,nt,-1.9,nt,nt
OCCNc1nc(-c2ccccc2)nc2ccccc12,25.8,-6.6,7.2,1.2,1.7,17.5*,nt,>50
Cc1ccc(N(CC(=O)NC2CCCCC2)C(=O)CNC(=O)c2ccco2)cc1F,nt,nt,nt,nt,nt,-4.0,nt,nt
O=C1NC(=S)S/C1=C1\Sc2ccccc2N1CCCS(=O)(=O)O,2.3,0.3,-5.2,88.1*,122.7*,26.6*,26.6,14.9*
NN1C(=O)/C(=C2/Sc3ccccc3N2CCCS(=O)(=O)O)SC1=S,nt,nt,nt,nt,nt,13.7,nt,nt
COC(=O)c1ccc(C(=O)OC)c(NC(=O)Oc2ccccc2)c1,57.6*,-13.9,2.9,66.4*,131.9*,14.1,35.9,nt
Cc1c(O)ccc2c3c(c(=O)oc12)CCC(C)C3 (stereo unspecified),28.1,-13.0,1.1,66.1*,118.0*,37.2*,19.7,14*
CCOC(=O)c1c(NC(C)=O)sc2c1CCC(C=O)=C2Sc1ccccc1,-1.9,-13.2,4.9,53.4*,32.5,0.6,-19.4,nt
OCCNc1c2ccccc2nc2ccccc12,34.4,-6.2,8.3,108.8*,116.4*,39.9*,nt,4.89*
CCCc1cc(=O)oc2c(CN3CCCC3)c(O)ccc12,93.3*,-26.2,-0.1,54.3*,122.1*,8.9,-13.3,nt
COc1ccc2cc(-c3nc4ccccc4n3C)c(=O)oc2c1,1.5,-33.2,1.1,59.5*,127.1*,43.6*,24.3,11*
Cc1ccc(C(=O)O)cc1-c1ccc(C=C2C(=O)c3ccccc3C2=O)o1,39.3,2.3,9.0,12.4,-17.2,-1.4,nt,nt
COc1ccc(C2c3ccc(O)cc3Oc3ncn4nc(-c5ccccn5)nc4c32)cc1 (stereo unspecified),6.4,-9.1,3.8,52.8*,nt,?,-3.7,nt
O=C(c1cc(S(=O)(=O)N2CCOCC2)c(Cl)cc1Cl)N1CCCCC1,-1.5,3.6,-2.3,1.6,-0.5,3.5,nt,nt
